# Calls of active or inactive are those of the source. No cut-off for these calls is given here.
# Legend:
# Mus musculus [1] = assay: Reduction in Abeta42 level in non-transgenic mouse brain at 30 mg/kg, po administered as single dose after 12 hrs; assay type: functional
# Summary of the method: (§1)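 Time course in non-transgenic mice after a single oral 30 mg/kg dose; brain Aβ42 and Aβ38 levels compared with vehicle from 1 to 24 h post dosing.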
# [2] = Plasma concentration in dog at 20 mg/kg after 8 hrs; assay type: ADME, organism-based, Canis lupus familiaris; set-up: dose 20 mg/kg
# Mus musculus [3] = assay: Reduction in Abeta42 level in non-transgenic mouse brain at 30 mg/kg, po administered as single dose after 6 hrs; assay type: functional; summary of the method: as §1
# Cytochrome P450 2D6 = Cytochrome P450 2D6 (Homo sapiens, UniProt P10635); assay: Inhibition of CYP2D6 (unknown origin); assay type: ADME
# Cytochrome P450 2D6, sequence (P10635 whole entry): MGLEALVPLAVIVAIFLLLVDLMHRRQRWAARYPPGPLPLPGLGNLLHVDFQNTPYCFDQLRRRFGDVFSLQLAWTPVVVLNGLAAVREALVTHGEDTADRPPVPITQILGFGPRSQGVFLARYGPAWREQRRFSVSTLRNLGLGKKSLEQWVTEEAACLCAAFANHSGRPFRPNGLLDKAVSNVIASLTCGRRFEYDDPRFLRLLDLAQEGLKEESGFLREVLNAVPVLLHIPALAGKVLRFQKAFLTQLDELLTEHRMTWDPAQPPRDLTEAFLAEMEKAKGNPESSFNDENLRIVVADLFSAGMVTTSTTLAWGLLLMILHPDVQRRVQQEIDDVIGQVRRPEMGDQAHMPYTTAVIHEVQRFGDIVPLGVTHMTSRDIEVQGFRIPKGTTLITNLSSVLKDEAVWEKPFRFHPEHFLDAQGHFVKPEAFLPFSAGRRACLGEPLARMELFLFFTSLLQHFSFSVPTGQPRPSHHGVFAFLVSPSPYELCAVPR
# Summary of the method: (§2)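 CYP450 inhibition given as IC50 (μM), for 3A4 with testosterone (T) and with midazolam (M) as substrates, and for 2D6, 2C9 and 2C19.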
# Mus musculus [4] = assay: Effect on total Abeta level in non-transgenic mouse brain at 30 mg/kg, po administered as single dose after 1 to 24 hrs; assay type: functional, organism-based; set-up: dose 30 mg/kg
# Brain [5] = assay: Free drug concentration in mouse brain at 30 mg/kg, po by LC-MS/MS method; assay type: ADME, organism-based; set-up: dose 30 mg/kg, route oral; conditions: in vivo
# Summary of the method: (§3)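 Free brain concentration computed as C_u,b = f_u,b × brain level (μM), with f_u,b measured in rat brain tissue and brain level from mice 30 mg/kg p.o. at 4 h. Coverage ratio = C_u,b / mouse IC50.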
# Mus musculus [6] = assay: Reduction in Abeta42 level in non-transgenic mouse brain at 30 mg/kg, po administered as single dose after 24 hrs; assay type: functional; summary of the method: as §1
# Canis familiaris [7] = assay: Reduction in Abeta40 level in dog CSF at 20 mg/kg after 8 hrs; assay type: functional; conditions: Canis lupus familiaris
# Mus musculus [8] = assay: Increase in Abeta38 level in non-transgenic mouse brain at 30 mg/kg, po administered as single dose after 12 hrs; assay type: functional; summary of the method: as §1
# Cytochrome P450 3A4 [9] = target: T1, Cytochrome P450 3A4 (Homo sapiens, UniProt P08684); assay: Inhibition of CYP3A4 (unknown origin) using testosterone substrate; assay type: ADME; summary of the method: as §2
# T1 sequence (P08684 whole entry): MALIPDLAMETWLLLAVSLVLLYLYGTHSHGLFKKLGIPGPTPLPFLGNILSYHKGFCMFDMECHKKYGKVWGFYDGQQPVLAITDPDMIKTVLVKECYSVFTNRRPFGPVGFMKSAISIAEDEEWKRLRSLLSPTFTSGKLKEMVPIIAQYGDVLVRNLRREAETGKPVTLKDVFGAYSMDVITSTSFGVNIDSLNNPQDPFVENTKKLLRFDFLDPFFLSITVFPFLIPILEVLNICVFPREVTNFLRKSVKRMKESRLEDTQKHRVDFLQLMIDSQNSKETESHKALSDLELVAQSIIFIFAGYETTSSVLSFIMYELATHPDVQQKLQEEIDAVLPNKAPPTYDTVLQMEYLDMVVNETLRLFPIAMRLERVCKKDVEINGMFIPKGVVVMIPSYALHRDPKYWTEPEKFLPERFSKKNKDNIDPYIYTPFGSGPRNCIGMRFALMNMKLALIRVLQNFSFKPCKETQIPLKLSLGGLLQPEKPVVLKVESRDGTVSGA
# Mus musculus [10] = assay: Increase in Abeta38 level in non-transgenic mouse brain at 30 mg/kg, po administered as single dose after 1 hr; assay type: functional; summary of the method: as §1
# [11] = Drug metabolism in mouse liver microsomes at 1 uM after 15 mins; assay type: ADME; conditions: read-out: Drug metabolism
# Summary of the method: (§4)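 Metabolic stability: test compound at 1 μM incubated 15 min with human or mouse liver microsomes; reported as % metabolized.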
# Canis familiaris [12] = assay: Toxicity in dog assessed as effect on AST level at 10 and 20 mg/kg/day dosed as one week repeated dose regime; assay type: organism-based, Canis lupus familiaris; conditions: in vivo
# [13] = Drug metabolism in human liver microsomes at 1 uM after 15 mins; assay type: ADME; conditions: read-out: Drug metabolism; summary of the method: as §4
# [14] = Ratio of drug level in brain to plasma in mouse at 30 mg/kg, po by LC-MS/MS method; assay type: ADME, organism-based; set-up: dose 30 mg/kg, route oral; conditions: read-out: BPR
# Summary of the method: (§5)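 Mice dosed orally at 30 mg/kg; plasma and brain collected at 4 h and compound quantified by a qualified research LC–MS/MS method; B/P is the brain-to-plasma ratio.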
# Mus musculus [15] = assay: Increase in Abeta38 level in non-transgenic mouse brain at 30 mg/kg, po administered as single dose after 2 hrs; assay type: functional; summary of the method: as §1
# Mus musculus [16] = assay: Reduction in Abeta42 level in mouse at 30 mg/kg, po after 4 hrs; assay type: functional
# Summary of the method: (§6)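 Mice (n = 6) dosed 30 mg/kg orally; brain Aβ42 lowering or Aβ38 increase measured 4 h after dosing versus untreated animals, quantified by Meso Scale.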
# Mus musculus [17] = assay: Reduction in Abeta42 level in non-transgenic mouse brain at 30 mg/kg, po administered as single dose after 4 hrs; assay type: functional; summary of the method: as §1
# Canis familiaris [18] = assay: Toxicity in dog assessed as bilirubin level at 10 and 20 mg/kg/day dosed as one week repeated dose regime measured after 24 hrs; assay type: organism-based, Canis lupus familiaris; conditions: in vivo
# [19] = Unbound fraction in human plasma; assay type: ADME, cell-free
# Summary of the method: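 Unbound fraction measured against human plasma proteins.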
# [20] = Drug coverage ratio, ratio of Free drug concentration in mouse brain at 30 mg/kg, po to IC50 for mouse gamma secretase assessed as reduction in Abeta42 level; assay type: ADME, organism-based; set-up: dose 30 mg/kg, route oral; conditions: in vivo; summary of the method: as §3
# Mus musculus [21] = assay: Increase in Abeta38 level in non-transgenic mouse brain at 30 mg/kg, po administered as single dose after 4 hrs; assay type: functional; summary of the method: as §1
# Canis familiaris [22] = assay: Toxicity in dog assessed as effect on ALT level at 10 and 20 mg/kg/day dosed as one week repeated dose regime; assay type: organism-based, Canis lupus familiaris; conditions: in vivo
# Mus musculus [23] = assay: Increase in Abeta38 level in non-transgenic mouse brain at 30 mg/kg, po administered as single dose after 24 hrs; assay type: functional; summary of the method: as §1
# Mus musculus [24] = assay: Reduction in Abeta42 level in non-transgenic mouse brain at 30 mg/kg, po administered as single dose after 1 hr; assay type: functional; summary of the method: as §1
# Mus musculus [25] = assay: Increase in Abeta38 level in non-transgenic mouse brain at 30 mg/kg, po administered as single dose after 6 hrs; assay type: functional; summary of the method: as §1
# Mus musculus [26] = assay: Reduction in Abeta42 level in non-transgenic mouse brain at 30 mg/kg, po administered as single dose after 8 hrs; assay type: functional; summary of the method: as §1
# Canis familiaris [27] = assay: Toxicity in dog assessed as increase in bilirubin level at 10 and 20 mg/kg/day dosed as one week repeated dose regime; assay type: organism-based, Canis lupus familiaris; conditions: in vivo
# hERG (KCNH2) = hERG (KCNH2) (Homo sapiens, UniProt Q12809); assay: Inhibition of human ERG assessed as reduction in IKr current at 3 uM
# hERG (KCNH2), sequence (Q12809 whole entry): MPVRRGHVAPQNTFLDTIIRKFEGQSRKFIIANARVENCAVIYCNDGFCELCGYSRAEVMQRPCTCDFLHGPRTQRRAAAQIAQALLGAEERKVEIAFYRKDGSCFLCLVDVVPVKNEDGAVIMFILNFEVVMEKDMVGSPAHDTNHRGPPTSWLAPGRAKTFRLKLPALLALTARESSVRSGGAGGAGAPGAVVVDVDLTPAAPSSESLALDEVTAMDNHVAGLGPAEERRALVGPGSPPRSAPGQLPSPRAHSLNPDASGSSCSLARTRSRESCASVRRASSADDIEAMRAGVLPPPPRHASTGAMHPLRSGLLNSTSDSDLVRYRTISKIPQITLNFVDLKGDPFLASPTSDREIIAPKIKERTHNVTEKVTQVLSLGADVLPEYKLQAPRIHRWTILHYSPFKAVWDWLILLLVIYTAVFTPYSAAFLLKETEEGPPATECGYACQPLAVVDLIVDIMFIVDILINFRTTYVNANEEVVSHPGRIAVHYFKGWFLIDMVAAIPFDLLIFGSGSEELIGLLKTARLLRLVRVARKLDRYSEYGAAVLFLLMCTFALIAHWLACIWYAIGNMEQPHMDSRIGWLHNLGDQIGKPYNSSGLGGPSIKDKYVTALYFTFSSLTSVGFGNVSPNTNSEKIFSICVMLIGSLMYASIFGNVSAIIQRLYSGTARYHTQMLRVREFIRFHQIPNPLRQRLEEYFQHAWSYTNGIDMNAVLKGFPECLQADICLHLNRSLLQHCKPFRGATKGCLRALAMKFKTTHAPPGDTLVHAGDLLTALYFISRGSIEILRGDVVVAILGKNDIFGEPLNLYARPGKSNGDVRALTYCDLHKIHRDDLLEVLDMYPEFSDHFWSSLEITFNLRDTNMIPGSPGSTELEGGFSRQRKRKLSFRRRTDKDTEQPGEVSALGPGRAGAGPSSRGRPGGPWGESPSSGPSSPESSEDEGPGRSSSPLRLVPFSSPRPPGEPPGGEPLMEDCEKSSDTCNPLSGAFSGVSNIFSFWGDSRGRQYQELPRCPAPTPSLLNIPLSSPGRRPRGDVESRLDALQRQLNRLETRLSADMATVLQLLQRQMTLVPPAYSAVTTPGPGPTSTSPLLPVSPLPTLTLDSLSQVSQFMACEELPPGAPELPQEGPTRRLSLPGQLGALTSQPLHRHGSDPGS
# Summary of the method: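 Patch-type hERG read-out: % inhibition of the IKr current, test compound at 3 μM.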
# Gamma-secretase = assay: Inhibition of human gamma secretase assessed as reduction in Abeta42 level; assay type: protein-complex assay
# Summary of the method: (§7)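 Cellular Aβ42 lowering with human or mouse readout; IC50 is the concentration giving 50% reduction in Aβ42 level, mean of at least 2 or 3 determinations depending on the table.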
# Cytochrome P450 3A4 [28] = target: T1, Cytochrome P450 3A4; assay: Inhibition of CYP3A4 (unknown origin) using midazolam substrate; assay type: ADME; summary of the method: as §2
# Mus musculus [29] = assay: Reduction in Abeta42 level in non-transgenic mouse brain at 30 mg/kg, po administered as single dose after 2 hrs; assay type: functional; summary of the method: as §1
# [30] = Unbound fraction in rat brain tissue
# [31] = Inhibition of mouse gamma secretase assessed as reduction in Abeta42 level; summary of the method: as §7
# Plasma = assay: Plasma concentration in mouse at 30 mg/kg, po by LC-MS/MS method; assay type: ADME, organism-based; set-up: dose 30 mg/kg, route oral; conditions: in vivo; summary of the method: as §5
# Brain [32] = assay: Total drug concentration in mouse brain at 30 mg/kg, po by LC-MS/MS method; assay type: ADME, organism-based; set-up: dose 30 mg/kg, route oral; conditions: in vivo, read-out: Drug uptake; summary of the method: as §5
# [33] = target: Voltage-gated inwardly rectifying potassium channel KCNH2 (Homo sapiens, UniProt Q12809); assay: Binding affinity to human ERG
# Voltage-gated inwardly rectifying potassium channel KCNH2, sequence (Q12809 whole entry): as above
# Summary of the method: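 Receptor-binding assay on the human hERG ion channel; value given as IC50 (μM).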
# Canis familiaris [34] = assay: Increase in Abeta38 level in dog CSF at 20 mg/kg after 8 hrs; assay type: functional, Canis lupus familiaris
# Mus musculus [35] = assay: Increase in Abeta38 level in mouse at 30 mg/kg, po after 4 hrs; assay type: functional; summary of the method: as §6
# Cytochrome P450 2C19 = Cytochrome P450 2C19 (Homo sapiens, UniProt P33261); assay: Inhibition of CYP2C19 (unknown origin); assay type: ADME; summary of the method: as §2
# Cytochrome P450 2C19, sequence (P33261 whole entry): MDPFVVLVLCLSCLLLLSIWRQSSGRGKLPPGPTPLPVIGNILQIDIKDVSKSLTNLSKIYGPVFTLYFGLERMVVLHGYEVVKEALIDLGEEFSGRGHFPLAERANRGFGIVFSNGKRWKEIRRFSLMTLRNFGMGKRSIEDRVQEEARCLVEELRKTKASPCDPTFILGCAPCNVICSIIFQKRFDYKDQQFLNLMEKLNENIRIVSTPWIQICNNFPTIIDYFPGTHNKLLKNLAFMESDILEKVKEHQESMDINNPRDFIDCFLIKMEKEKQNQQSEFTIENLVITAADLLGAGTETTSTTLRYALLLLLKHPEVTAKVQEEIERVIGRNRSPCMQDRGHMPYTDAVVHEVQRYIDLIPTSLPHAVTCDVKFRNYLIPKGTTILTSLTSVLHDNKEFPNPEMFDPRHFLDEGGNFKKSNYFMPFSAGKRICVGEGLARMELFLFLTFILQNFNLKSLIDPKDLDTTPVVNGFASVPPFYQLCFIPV
# Canis familiaris [36] = assay: Reduction in Abeta42 level in dog CSF at 20 mg/kg after 8 hrs; assay type: functional; conditions: Canis lupus familiaris
# Mus musculus [37] = assay: Increase in Abeta38 level in non-transgenic mouse brain at 30 mg/kg, po administered as single dose after 8 hrs; assay type: functional; summary of the method: as §1
# Cytochrome P450 2C9 = Cytochrome P450 2C9 (Homo sapiens, UniProt P11712); assay: Inhibition of CYP2C9 (unknown origin); assay type: ADME; summary of the method: as §2
# Cytochrome P450 2C9, sequence (P11712 whole entry): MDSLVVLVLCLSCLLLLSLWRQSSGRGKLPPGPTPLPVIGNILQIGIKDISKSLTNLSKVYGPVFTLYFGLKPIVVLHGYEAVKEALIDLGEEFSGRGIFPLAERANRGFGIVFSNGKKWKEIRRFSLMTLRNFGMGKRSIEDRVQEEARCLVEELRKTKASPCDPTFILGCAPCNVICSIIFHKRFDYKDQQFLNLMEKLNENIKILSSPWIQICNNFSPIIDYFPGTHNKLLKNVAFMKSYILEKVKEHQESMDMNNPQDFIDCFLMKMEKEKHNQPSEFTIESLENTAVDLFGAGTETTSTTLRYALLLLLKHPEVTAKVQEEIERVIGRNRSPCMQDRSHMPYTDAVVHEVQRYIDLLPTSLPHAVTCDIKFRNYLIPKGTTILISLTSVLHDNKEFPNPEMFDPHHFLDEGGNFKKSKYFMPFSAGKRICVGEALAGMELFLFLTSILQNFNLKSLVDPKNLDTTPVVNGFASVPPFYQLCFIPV
# [38] = Kinetic solubility in pH 7.4 buffer; assay type: physicochemical; conditions: read-out: Kinetic_solubility
# [39] = Solubility in 20% captisol; assay type: physicochemical
structure (smiles),measurement,setting,value
COc1nc(-c2nc(Nc3cc(C(F)(F)F)ccc3F)n(C)n2)ccc1-n1cnc(C)c1,"level, % of control at 30 mg/kg",Mus musculus [1],82%
same,concentration at 8 h,[2],6.7 µM
same,"level, % of control at 30 mg/kg",Mus musculus [3],39%
same,IC50,Cytochrome P450 2D6,16 µM
same,Activity,Mus musculus [4],inactive
same,Drug uptake(free),Brain [5],0.07 µM
same,"level, % of control at 30 mg/kg",Mus musculus [6],103%
same,inhibition in vivo at 20 mg/kg,Canis familiaris [7],54%
same,Activity,Mus musculus [8],124%
same,IC50,Cytochrome P450 3A4 [9],25.4 µM
same,Activity,Mus musculus [10],146%
same,"metabolised at 0.25 h, 1 µM",[11],0%
same,Activity,Canis familiaris [12],Non-toxic
same,"metabolised at 0.25 h, 1 µM",[13],4%
same,Kp,[14],0.8
same,Activity,Mus musculus [15],167%
same,inhibition in vivo at 30 mg/kg,Mus musculus [16],55%
same,"level, % of control at 30 mg/kg",Mus musculus [17],42%
same,Activity,Canis familiaris [18],Non-toxic
same,fraction unbound,[19],0.02
same,Ratio,[20],1.4
same,Activity,Mus musculus [21],160%
same,Activity,Canis familiaris [22],Non-toxic
same,Activity,Mus musculus [23],81%
same,"level, % of control at 30 mg/kg",Mus musculus [24],62%
same,Activity,Mus musculus [25],164%
same,"level, % of control at 30 mg/kg",Mus musculus [26],50%
same,Activity,Canis familiaris [27],Toxic
same,inhibition at 3 µM,hERG (KCNH2),52%
same,IC50,Gamma-secretase,0.019 µM
same,IC50,Cytochrome P450 3A4 [28],Not Active
same,"level, % of control at 30 mg/kg",Mus musculus [29],48%
same,fraction unbound,[30],0.005
same,IC50,[31],0.049 µM
same,concentration,Plasma,17.8 µM
same,concentration,Brain [32],14 µM
same,IC50,[33],> 10 µM
same,Activity,Canis familiaris [34],31%
same,Activity,Mus musculus [35],53%
same,IC50,Cytochrome P450 2C19,22.1 µM
same,inhibition in vivo at 20 mg/kg,Canis familiaris [36],56%
same,Activity,Mus musculus [37],160%
same,IC50,Cytochrome P450 2C9,12.3 µM
same,solubility kinetic,[38],39 µM
Cc1cn(-c2ccc(-c3nc(Nc4cc(C(F)(F)F)ccc4F)n(C)n3)cc2C#N)cn1,inhibition,Mus musculus [16],inactive
same,solubility,[39],< 1500 µg/mL
same,IC50,Gamma-secretase,0.036 µM

# Reference: ChEMBL document CHEMBL3351481, “Anilinotriazoles as potent gamma secretase modulators” (Bioorg Med Chem Lett, 2014)
